This is an account of results in ChEMBL document CHEMBL3232919, “Imidazol-1-ylethylindazole voltage-gated sodium channel ligands are neuroprotective during optic neuritis in a mouse model of multiple sclerosis” (J Med Chem, 2014).

SMILES strings stand for the structures. The source made the active and inactive calls. The rule behind the calls is not given here.

Series [1] has as its system Mus musculus. Kind of series: Immunosuppressive activity in […] oxazolone-induced ABH mouse assessed as effect on cell proliferation response in draining lymph node at 5 to 50 mg/kg, ip from day -1 to day 2 by local lymph node assay. It is filed as functional, organism-based.
The nature of series [2]: Metabolic stability in rat liver microsomes assessed as drug turnover at 1 uM at 40 mins by LC-MS/MS analysis. In kind it is ADME. The conditions noted are these: read-out: Drug metabolism. Put shortly: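 Compound at 1 μM was incubated (n=2) with pooled rat liver microsomes (0.25 mg protein/ml) at 37°C for 0 and 40 min. Reactions were stopped with acetonitrile containing an internal standard, and parent disappearance was measured by LC-MS/MS. Percentage turnover was taken from peak heights relative to the zero-time samples.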

Series [3] deals with T1, Sodium channel protein type 4 subunit alpha (Homo sapiens, UniProt P35499). Kind of series: Inhibition of human Nav1.4 assessed as inactivated-state block by patch-clamp electrophysiology/cell based assay. Put shortly:
(§1)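 Automated parallel patch clamp (PatchXpress 7000A) on human Nav isoforms, room temperature. Compound tested at 0.1, 0.3, 1, 3, 10, 30 and 100 μM, two to four cells per concentration, 5 min exposure each. Use-dependence on Nav1.1 and Nav1.8/β3 by double pulse protocol: holding -80 mV, prepulse -120 mV, then pulse 1 to 0 mV for 200 ms.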

For series [4], the target named is T2, Sodium channel protein type 1 subunit alpha (Homo sapiens, UniProt P35498). Kind of series: Inhibition of human Nav1.1 assessed as inactivated-state block using double pulse protocol by patch-clamp electrophysiology/cell based assay. The gist of the method:
as §1
(Patch clamp records ionic current or voltage across a cell membrane.)

The species named for a further series is Rattus norvegicus. Kind of series: Neuroprotective activity in oxygen/glucose deprivation-induced Wistar rat hippocampal slice assessed as inhibition of cell death by measuring ATP level at 50 uM. It is filed as functional.
In series [5] the target is T3, Sodium channel protein type 3 subunit alpha (Homo sapiens, UniProt Q9NY46). Kind of series: Inhibition of human Nav1.3 assessed as inactivated-state block by patch-clamp electrophysiology/cell based assay. Put shortly:
(§2)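 Automated parallel patch-clamp (PatchXpress 7000A) on cells expressing human Nav1.3, run at room temperature. Compounds were tested at 0.1, 0.3, 1, 3, 10, 30 and 100 μM, each in two to four cells, with 5 min exposure per concentration.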

Series [6] concerns the target T1, Sodium channel protein type 4 subunit alpha. Kind of series: Inhibition of human Nav1.4 assessed as tonic block by patch-clamp electrophysiology/cell based assay. Put shortly: as §1
In series [7] the target is T2, Sodium channel protein type 1 subunit alpha. Kind of series: Inhibition of human Nav1.1 assessed as 10 Hz block using double pulse protocol by patch-clamp electrophysiology/cell based assay. Put shortly: as §1
Series [8] deals with Mus musculus. Kind of series: Neuroprotective activity in C57BL/6-Cg-Tg(Thy1-CFP)23Jrs.Tg(Tcra2D2, Tcrb2D2)1Kuch/J transgenic mouse optic neuritis model assessed as increase in ganglion cell survival at 5 mg/kg, ip. It is filed as functional, organism-based. Also noted: dose 5 mg/kg.
For series [9], the target named is T4, Sodium channel protein type 8 subunit alpha (Homo sapiens, UniProt Q9UQD0). Kind of series: Inhibition of human Nav1.6 assessed as 10 Hz block by patch-clamp electrophysiology/cell based assay. The gist of the method: (§3)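 Automated parallel patch clamp on cells expressing human Nav isoforms (hNav1.1 to hNav1.8/β3), at room temperature. Compounds were tested at 0.1, 0.3, 1, 3, 10, 30 and 100 μM. Each exposure lasted 5 min, with two to four cells per concentration.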

For series [10], the target named is T2, Sodium channel protein type 1 subunit alpha. Kind of series: Inhibition of human Nav1.1 assessed as tonic block using double pulse protocol by patch-clamp electrophysiology/cell based assay. The gist of the method:
as §1

The target in series [11] is T1, Sodium channel protein type 4 subunit alpha. Kind of series: Inhibition of human Nav1.4 assessed as 10 Hz block by patch-clamp electrophysiology/cell based assay. The gist of the method: as §1
A short description of series [12]: Displacement of [3H]sipatrigine from Wistar rat brain synaptosomes voltage-gated sodium channel by liquid scintillation counting. It is filed as subcellular.
The subject of series [13] is Mus musculus. Kind of series: Toxicity in mouse assessed as motor coordination at 5 to 50 mg/kg, ip from day -1 to day 2 by RotaRod assay. To be noted: in vivo. Details: dose 5-50 mg/kg, route intraperitoneal. It is filed as organism-based.
The target of series [14] is T3, Sodium channel protein type 3 subunit alpha. Kind of series: Inhibition of human Nav1.3 assessed as tonic block by patch-clamp electrophysiology/cell based assay. Put shortly:
as §2

The target of series [15] is T5, Sodium channel protein type 5 subunit alpha (Homo sapiens, UniProt Q14524). Kind of series: Inhibition of human Nav1.5 assessed as tonic block by patch-clamp electrophysiology/cell based assay. The gist of the method: as §1
Series [16] has as its target T5, Sodium channel protein type 5 subunit alpha. Kind of series: Inhibition of human Nav1.5 assessed as inactivated-state block by patch-clamp electrophysiology/cell based assay. Put shortly: as §1
Series [17] deals with T4, Sodium channel protein type 8 subunit alpha. Kind of series: Inhibition of human Nav1.6 assessed as tonic block by patch-clamp electrophysiology/cell based assay. The gist of the method: as §3
Series [18] has as its system Mus musculus. Kind of series: Neuroprotective activity in C57BL/6-Cg-Tg(Thy1-CFP)23Jrs.Tg(Tcra2D2, Tcrb2D2)1Kuch/J transgenic mouse optic neuritis model assessed as reduction in retinal loss measured as number of cells at 5 mg/kg, ip (reference value: 914 +/- 89 cells). It is filed as functional. The conditions noted are these: route intraperitoneal.
Series [19] addresses T4, Sodium channel protein type 8 subunit alpha. Kind of series: Inhibition of human Nav1.6 assessed as inactivated-state block by patch-clamp electrophysiology/cell based assay. The gist of the method: as §3
Series [20] addresses T3, Sodium channel protein type 3 subunit alpha. Kind of series: Inhibition of human Nav1.3 assessed as 10 Hz block by patch-clamp electrophysiology/cell based assay. Put shortly:
as §2

For series [21], the target named is T6, Sodium channel protein type 10 subunit alpha (Homo sapiens, UniProt Q9Y5Y9). Kind of series: Inhibition of human Nav1.8 assessed as tonic block using double pulse protocol by patch-clamp electrophysiology/cell based assay. The gist of the method:
as §1

Series [22] addresses T6, Sodium channel protein type 10 subunit alpha. Kind of series: Inhibition of human Nav1.8 assessed as 10 Hz block using double pulse protocol by patch-clamp electrophysiology/cell based assay. The gist of the method: as §1
The target is the same in series [23]. Kind of series: Inhibition of human Nav1.8 assessed as inactivated-state block using double pulse protocol by patch-clamp electrophysiology/cell based assay. Put shortly:
as §1

For series [24], the target named is T7, Sodium channel protein type 9 subunit alpha (Homo sapiens, UniProt Q15858). Kind of series: Inhibition of human Nav1.7 assessed as 10 Hz block by patch-clamp electrophysiology/cell based assay.
The target in series [25] is T7, Sodium channel protein type 9 subunit alpha. Kind of series: Inhibition of human Nav1.7 assessed as tonic block by patch-clamp electrophysiology/cell based assay.
In series [26] the target is T8, Sodium channel protein type 2 subunit alpha (Homo sapiens, UniProt Q99250). Kind of series: Inhibition of human Nav1.2 assessed as inactivated-state block by patch-clamp electrophysiology/cell based assay.
For series [27], the target named is T8, Sodium channel protein type 2 subunit alpha. Kind of series: Inhibition of human Nav1.2 assessed as 10 Hz block by patch-clamp electrophysiology/cell based assay.
Series [28] shares this target. Kind of series: Inhibition of human Nav1.2 assessed as tonic block by patch-clamp electrophysiology/cell based assay.
The target in series [29] is T7, Sodium channel protein type 9 subunit alpha. Kind of series: Inhibition of human Nav1.7 assessed as inactivated-state block by patch-clamp electrophysiology/cell based assay.
For series [30], the target named is T5, Sodium channel protein type 5 subunit alpha. Kind of series: Inhibition of human Nav1.5 assessed as 10 Hz block by patch-clamp electrophysiology/cell based assay. Put shortly:
as §1

T1 sequence (P35499 whole entry, canonical isoform): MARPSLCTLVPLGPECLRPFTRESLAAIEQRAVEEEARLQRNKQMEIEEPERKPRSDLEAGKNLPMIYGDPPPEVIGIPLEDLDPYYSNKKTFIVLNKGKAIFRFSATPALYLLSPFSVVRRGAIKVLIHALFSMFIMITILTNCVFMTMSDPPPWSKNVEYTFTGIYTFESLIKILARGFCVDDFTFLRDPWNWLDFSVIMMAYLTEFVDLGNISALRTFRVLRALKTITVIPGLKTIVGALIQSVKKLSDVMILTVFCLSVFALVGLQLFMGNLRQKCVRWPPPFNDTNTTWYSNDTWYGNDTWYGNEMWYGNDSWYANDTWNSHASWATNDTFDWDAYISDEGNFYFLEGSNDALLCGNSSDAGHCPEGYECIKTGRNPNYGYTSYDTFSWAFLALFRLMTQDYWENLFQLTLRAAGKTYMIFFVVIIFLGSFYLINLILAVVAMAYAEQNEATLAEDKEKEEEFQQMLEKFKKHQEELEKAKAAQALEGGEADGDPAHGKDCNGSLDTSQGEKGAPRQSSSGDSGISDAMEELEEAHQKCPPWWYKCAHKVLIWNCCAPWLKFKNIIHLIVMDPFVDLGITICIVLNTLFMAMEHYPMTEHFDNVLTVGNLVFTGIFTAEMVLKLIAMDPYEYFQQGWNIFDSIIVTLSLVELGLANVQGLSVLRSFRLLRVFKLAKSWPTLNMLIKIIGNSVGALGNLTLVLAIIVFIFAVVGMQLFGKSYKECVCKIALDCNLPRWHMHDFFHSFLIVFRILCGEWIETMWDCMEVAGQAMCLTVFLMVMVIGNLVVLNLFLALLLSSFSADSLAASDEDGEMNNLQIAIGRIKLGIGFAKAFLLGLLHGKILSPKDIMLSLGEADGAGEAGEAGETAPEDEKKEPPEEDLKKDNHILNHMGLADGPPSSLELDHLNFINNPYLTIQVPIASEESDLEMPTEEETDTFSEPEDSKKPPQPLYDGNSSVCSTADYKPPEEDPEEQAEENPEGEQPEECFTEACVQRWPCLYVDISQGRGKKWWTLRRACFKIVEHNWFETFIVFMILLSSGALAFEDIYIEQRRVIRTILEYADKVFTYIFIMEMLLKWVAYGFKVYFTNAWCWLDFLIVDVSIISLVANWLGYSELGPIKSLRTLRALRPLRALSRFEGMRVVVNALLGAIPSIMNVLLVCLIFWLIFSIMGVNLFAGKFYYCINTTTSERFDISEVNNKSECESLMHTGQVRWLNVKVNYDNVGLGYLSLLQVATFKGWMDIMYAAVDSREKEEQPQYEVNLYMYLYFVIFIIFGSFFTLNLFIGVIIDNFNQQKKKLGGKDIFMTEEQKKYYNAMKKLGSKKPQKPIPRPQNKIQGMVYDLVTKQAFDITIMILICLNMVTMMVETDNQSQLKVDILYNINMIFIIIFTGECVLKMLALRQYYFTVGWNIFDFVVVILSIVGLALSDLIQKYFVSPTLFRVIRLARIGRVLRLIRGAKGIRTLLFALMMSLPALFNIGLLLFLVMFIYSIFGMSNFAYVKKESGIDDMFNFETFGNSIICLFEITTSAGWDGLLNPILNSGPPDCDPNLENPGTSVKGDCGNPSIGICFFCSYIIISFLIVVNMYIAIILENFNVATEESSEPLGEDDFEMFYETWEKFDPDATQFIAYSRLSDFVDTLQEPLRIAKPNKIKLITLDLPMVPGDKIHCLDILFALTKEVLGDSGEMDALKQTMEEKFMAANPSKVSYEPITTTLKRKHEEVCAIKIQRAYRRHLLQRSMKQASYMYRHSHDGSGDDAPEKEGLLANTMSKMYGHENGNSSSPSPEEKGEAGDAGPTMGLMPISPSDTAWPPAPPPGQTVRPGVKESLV
T6 sequence (Q9Y5Y9 whole entry): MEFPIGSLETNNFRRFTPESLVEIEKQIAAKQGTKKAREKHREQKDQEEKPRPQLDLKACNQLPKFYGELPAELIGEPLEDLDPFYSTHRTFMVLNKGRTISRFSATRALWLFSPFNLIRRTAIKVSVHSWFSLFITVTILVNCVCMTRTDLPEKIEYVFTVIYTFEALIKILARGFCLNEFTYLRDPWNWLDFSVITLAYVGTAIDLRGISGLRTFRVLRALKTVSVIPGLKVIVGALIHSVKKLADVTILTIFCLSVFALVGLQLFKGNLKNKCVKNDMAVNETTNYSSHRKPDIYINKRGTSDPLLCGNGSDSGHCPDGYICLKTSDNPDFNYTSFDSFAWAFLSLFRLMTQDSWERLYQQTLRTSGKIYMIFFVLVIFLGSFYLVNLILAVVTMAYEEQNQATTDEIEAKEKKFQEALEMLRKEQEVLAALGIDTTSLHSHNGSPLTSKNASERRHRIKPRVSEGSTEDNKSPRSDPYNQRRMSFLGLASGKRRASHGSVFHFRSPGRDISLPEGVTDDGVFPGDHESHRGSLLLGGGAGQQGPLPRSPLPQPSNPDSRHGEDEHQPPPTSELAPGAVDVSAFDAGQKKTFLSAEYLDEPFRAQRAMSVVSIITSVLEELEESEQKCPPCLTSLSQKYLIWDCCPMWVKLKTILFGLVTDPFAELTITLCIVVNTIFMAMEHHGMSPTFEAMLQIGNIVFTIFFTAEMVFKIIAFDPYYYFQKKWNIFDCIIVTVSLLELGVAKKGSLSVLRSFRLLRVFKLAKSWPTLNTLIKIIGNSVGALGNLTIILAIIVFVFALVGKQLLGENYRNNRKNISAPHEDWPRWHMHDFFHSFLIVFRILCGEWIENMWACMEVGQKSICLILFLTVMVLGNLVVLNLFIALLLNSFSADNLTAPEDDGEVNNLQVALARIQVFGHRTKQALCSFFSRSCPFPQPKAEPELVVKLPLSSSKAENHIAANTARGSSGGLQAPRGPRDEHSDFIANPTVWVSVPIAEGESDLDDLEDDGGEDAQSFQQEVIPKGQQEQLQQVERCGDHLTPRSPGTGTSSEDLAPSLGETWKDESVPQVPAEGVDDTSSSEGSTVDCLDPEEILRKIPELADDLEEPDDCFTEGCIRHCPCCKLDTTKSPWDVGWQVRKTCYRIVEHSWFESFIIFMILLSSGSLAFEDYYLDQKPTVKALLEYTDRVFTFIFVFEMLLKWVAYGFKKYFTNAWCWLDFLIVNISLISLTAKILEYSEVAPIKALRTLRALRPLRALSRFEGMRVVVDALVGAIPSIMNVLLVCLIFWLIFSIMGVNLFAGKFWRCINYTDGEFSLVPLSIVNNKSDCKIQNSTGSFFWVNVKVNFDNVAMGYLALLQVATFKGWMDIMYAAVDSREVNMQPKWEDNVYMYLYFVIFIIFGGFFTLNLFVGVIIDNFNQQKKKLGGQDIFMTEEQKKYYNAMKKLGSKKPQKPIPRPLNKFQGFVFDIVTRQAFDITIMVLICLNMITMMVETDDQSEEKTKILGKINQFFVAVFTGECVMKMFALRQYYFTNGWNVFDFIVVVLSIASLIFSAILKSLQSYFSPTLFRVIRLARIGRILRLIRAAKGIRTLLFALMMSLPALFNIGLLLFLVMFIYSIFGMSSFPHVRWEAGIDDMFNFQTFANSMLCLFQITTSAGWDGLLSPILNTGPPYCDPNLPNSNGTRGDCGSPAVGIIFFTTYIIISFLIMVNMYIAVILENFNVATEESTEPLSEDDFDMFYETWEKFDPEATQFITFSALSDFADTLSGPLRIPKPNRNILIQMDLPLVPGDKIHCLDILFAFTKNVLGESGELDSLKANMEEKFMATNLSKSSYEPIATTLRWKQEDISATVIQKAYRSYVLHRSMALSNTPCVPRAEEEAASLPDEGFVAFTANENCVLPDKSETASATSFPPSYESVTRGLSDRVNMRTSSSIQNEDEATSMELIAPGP

Turning to `O=C(NCc1noc(-c2nn(CCn3ccnc3)c3ccccc23)n1)c1ccccc1`, the inhibition (commonly the drop in the measured response relative to a control, in per cent) in the series on Mus musculus [1] was “inactive”. Also, the metabolised at 40 min, 1 µM in series [2] stood at 47%. Moreover, the concentration for half-maximal inhibition (IC50) (as a rule, the point on the concentration scale where inhibition reaches its midpoint) was 24 µM in series [3]; 21 µM in [4]; 22 µM in [5]; above 100 µM in series [6]; above 100 µM in series [7]; above 100 µM in series [9]. Moreover, the IC50 in series [10] is above 100 µM; in series [11], 56 µM; in series [12], 13 µM; in series [14] it was above 100 µM; in series [15], above 100 µM; in [16], 19 µM. Besides, the figures for the IC50 in series [17], in [19] and in series [20] were above 100 µM, 24 µM and above 100 µM, respectively. In addition, the inhibition at 50 µM in the series filed under Rattus norvegicus was 47%. In the series on Mus musculus [8], the outcome was Active. Also, the Activity entry in the series on Mus musculus [13] is recorded as “Non-toxic”; in the series with Mus musculus [18] it was 1298 /mm2.
In the case of `O=C(NCc1noc(-c2c3ccccc3nn2CCn2ccnc2)n1)c1cccc(OC(F)(F)F)c1`, the IC50 was 6.34 µM in series [21]; 4.58 µM in [3]; 2.55 µM in series [4]; 5.66 µM in series [22]; 4.76 µM in series [5]; 3.77 µM in series [23]. The IC50 in [6] came out at 18.3 µM; in series [7], 8.54 µM; in series [24], 4.82 µM; in series [9] it was 32.2 µM; in series [25], 5.64 µM; in series [10] it was 15.3 µM. In addition, the half-maximal inhibitory concentration (IC50) in series [11] was 10.5 µM; in series [26], 3.54 µM; in series [27], 24.1 µM; in series [28] it was 65 µM; in series [14], above 100 µM; in [15] it was 36 µM. The IC50 in series [16] was 0.92 µM; in series [29] it was 3.02 µM; in series [17], above 100 µM; in [19], 3.32 µM; in series [20], 97 µM; in series [30] it was 14.8 µM. Moreover, the inhibition at 50 µM in the series listed under Rattus norvegicus was 78%.
